Molecules are shown by their SMILES.

The values below come from ChEMBL document CHEMBL4033799, “Stable and Long-Lasting, Novel Bicyclic Peptide Plasma Kallikrein Inhibitors for the Treatment of Diabetic Macular Edema” (J Med Chem, 2018).

For one assay, the target named is Plasminogen (Homo sapiens, UniProt P00747). Briefly: Inhibition of recombinant human plasmin using fluorogenic D-AFK-ANSNH-iC4H9.2HBr peptide as substrate by fluorescence based assay. In a few lines: (§1)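 Panel of human serine proteases. Substrates and assay conditions followed each supplier's recommendations. Peptides were first screened at 50 μM. Where inhibition was detectable, hydrolytic activity was measured across a range of peptide concentrations. Ki was obtained by fitting to the tight-binding inhibitor rate equation.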
Plasminogen, sequence (P00747 97-580 limits assumed): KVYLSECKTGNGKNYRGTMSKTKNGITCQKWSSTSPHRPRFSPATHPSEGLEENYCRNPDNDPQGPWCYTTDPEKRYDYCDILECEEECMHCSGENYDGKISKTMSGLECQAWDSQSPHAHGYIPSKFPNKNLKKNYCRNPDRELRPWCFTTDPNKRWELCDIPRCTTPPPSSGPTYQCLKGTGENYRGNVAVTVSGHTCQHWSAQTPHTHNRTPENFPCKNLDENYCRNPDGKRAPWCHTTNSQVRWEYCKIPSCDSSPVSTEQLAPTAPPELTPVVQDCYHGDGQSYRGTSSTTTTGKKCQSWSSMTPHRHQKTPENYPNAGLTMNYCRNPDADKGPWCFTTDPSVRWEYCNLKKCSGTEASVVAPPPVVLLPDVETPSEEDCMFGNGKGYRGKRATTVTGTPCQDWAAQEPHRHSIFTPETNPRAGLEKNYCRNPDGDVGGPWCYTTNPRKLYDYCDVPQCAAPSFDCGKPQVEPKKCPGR
Plasminogen, sequence (P00747 581-810 limits assumed): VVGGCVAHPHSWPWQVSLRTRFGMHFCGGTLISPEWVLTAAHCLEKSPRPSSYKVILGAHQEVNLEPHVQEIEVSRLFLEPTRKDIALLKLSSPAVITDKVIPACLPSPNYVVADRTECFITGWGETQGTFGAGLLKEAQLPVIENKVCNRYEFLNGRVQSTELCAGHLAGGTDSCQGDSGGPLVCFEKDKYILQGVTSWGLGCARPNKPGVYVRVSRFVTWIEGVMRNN

Assay [1] is described as follows: Inhibition of cynomolgus monkey plasma kallikrein using fluorogenic H-Pro-Phe-Arg-AMC peptide as substrate preincubated for 15 mins followed by substrate addition measured by fluorescence-based assay. Particulars: read-out: Ki(app).
A further assay addresses T1, Coagulation factor VII (Homo sapiens, UniProt P08709).
T1 sequence (P08709 whole entry): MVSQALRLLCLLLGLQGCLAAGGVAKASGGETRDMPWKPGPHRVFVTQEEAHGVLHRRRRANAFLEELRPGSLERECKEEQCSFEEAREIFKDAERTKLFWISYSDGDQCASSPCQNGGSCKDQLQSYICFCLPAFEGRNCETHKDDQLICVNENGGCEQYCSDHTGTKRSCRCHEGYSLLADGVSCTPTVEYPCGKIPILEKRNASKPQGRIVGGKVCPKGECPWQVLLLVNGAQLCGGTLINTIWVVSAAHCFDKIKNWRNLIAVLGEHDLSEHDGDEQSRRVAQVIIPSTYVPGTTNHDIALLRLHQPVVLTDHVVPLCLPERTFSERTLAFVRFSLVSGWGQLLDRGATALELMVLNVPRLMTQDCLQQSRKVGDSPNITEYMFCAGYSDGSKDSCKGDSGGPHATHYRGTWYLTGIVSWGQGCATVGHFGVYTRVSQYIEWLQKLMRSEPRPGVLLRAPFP
The assay is described as follows: Inhibition of human factor 7a using fluorogenic peptide as substrate by fluorescence based assay. In a few lines:
(§2)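 Human serine proteases were assayed with substrates and conditions set by each supplier's recommendations. Peptides were first screened at 50 μM. Where inhibition was detected, Ki was determined from activity across peptide concentrations using a tight-binding rate equation.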

In assay [2] the target is Vitamin K-dependent protein C (Homo sapiens, UniProt P04070). The assay is described as follows: Inhibition of human activated protein C by fluorescence based assay. In a few lines:
as §2

For another assay, the target named is T2, Kallikrein-12 (Homo sapiens, UniProt Q9UKR0).
T2 sequence (Q9UKR0 whole entry): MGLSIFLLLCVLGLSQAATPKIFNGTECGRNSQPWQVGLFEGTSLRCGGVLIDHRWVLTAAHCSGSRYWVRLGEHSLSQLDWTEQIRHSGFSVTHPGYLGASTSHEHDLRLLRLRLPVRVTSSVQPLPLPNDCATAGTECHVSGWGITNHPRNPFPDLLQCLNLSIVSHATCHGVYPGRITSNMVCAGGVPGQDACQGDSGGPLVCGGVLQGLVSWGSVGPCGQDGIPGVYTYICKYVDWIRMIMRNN
The assay is described as follows: Inhibition of recombinant human C-terminal 10His-tagged KLK12 (18 to 248 residues) expressed in mouse NS0 cells using fluorogenic Boc-VPR-AMC peptide as substrate by fluorescence based assay. The gist of the method: as §2

Assay [3] deals with T3, Suppressor of tumorigenicity 14 protein (Homo sapiens, UniProt Q9Y5Y6).
T3 sequence (Q9Y5Y6 whole entry): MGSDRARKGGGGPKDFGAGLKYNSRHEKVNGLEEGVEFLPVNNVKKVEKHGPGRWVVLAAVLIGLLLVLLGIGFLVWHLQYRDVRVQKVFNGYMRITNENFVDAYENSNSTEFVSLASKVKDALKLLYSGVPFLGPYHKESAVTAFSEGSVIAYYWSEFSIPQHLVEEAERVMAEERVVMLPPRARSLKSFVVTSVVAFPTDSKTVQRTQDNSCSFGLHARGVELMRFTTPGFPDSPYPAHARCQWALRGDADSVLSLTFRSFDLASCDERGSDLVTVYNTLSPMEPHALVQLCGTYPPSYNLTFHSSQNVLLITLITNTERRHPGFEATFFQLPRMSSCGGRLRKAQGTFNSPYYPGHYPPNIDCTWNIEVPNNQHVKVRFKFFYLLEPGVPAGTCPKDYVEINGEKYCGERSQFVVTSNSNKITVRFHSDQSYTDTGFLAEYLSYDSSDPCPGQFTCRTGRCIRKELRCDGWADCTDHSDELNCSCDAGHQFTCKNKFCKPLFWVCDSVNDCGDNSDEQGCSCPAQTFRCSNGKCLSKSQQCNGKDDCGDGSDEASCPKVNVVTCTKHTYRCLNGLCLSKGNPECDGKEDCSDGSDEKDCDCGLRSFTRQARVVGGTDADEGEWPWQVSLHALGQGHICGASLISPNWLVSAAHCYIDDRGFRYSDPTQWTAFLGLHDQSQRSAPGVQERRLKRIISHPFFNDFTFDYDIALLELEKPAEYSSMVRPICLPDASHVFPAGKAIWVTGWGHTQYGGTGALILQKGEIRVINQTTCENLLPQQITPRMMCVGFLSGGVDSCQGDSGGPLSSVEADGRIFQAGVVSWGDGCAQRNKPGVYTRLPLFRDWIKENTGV
Briefly: Inhibition of recombinant human N-terminal 6His-tagged matriptase catalytic domain (596 to 855 residues) expressed in Escherichia coli using fluorogenic Boc-QAR-AMC peptide as substrate after 5 mins by fluorescence based assay. The gist of the method: as §1

Assay [4] in a line: Inhibition of dog plasma kallikrein using fluorogenic H-Pro-Phe-Arg-AMC peptide as substrate preincubated for 15 mins followed by substrate addition measured by fluorescence-based assay. Particulars: read-out: Ki(app).
Another assay addresses T4, Coagulation factor XII (Homo sapiens, UniProt P00748).
T4 sequence (P00748 whole entry): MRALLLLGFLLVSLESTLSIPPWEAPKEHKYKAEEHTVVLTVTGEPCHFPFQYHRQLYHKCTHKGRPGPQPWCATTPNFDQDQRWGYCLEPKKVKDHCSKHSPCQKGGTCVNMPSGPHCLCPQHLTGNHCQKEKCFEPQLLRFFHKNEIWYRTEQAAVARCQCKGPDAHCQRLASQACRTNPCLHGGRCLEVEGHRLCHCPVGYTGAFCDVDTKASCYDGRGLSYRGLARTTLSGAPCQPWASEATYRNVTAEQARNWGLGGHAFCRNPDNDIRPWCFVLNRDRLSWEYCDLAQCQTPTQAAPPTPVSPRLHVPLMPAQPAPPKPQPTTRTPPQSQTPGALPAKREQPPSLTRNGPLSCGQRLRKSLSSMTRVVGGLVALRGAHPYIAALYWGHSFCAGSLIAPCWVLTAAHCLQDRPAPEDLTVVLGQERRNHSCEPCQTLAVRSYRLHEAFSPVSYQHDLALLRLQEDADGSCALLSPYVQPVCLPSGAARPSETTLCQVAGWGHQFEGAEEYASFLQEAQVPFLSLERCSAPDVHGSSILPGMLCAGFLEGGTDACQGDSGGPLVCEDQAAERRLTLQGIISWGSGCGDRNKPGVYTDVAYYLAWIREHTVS
Briefly: Inhibition of human factor 12a using fluorogenic peptide as substrate by fluorescence based assay. The gist of the method:
as §2

Vitamin K-dependent protein C, sequence (P04070 43-197 limits assumed): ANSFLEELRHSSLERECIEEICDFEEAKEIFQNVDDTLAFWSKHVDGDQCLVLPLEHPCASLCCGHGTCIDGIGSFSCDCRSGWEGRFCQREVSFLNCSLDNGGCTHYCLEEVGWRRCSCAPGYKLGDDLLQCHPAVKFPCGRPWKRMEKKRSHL
Vitamin K-dependent protein C, sequence (P04070 212-461 limits assumed): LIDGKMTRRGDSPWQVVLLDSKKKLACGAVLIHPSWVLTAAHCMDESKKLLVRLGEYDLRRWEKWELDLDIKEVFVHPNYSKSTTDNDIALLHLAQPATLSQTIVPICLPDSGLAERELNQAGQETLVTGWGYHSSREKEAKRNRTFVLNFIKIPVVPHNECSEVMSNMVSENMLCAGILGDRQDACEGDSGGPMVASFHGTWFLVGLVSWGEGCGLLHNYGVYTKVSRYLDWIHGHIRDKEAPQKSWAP

For `CC(=O)N[C@H]1CSCc2cc3cc(c2)CSC[C@H](C(=O)N[C@@H](C)C(=O)N(C)CC(=O)N(C)CC(=O)N(C)CC(=O)N[C@H](CCCNC(=N)N)C(=O)N[C@H](CCCNC(=N)N)C(=O)O)NC(=O)[C@H](CC(C)C)NC(=O)[C@@H]2CCCN2C(=O)[C@H](C)NC(=O)[C@H](CC(=O)O)NC(=O)[C@H](Cc2c[nH]c4ccccc24)NC(=O)[C@@H]2CCCN2C(=O)[C@H](CSC3)NC(=O)[C@H](Cc2c[nH]c3ccccc23)NC(=O)[C@@H]2CCCN2C(=O)[C@H](CC(N)=O)NC(=O)[C@H](Cc2c[nH]c3ccccc23)NC(=O)[C@H]([C@@H](C)O)NC(=O)[C@H](CC(N)=O)NC1=O`, the Ki on Plasminogen is > 50 µM; in assay [1], 0.0031 µM; on Coagulation factor VII it was > 50 µM; in assay [2] it was > 50 µM; on Kallikrein-12, > 50 µM; in assay [3] it was 40 µM. Moreover, the Ki is 0.5 µM in assay [4] and > 50 µM at Coagulation factor XII.

Turning to `CC(=O)N[C@H]1CSCc2cc3cc(c2)CSC[C@H](NC(=O)[C@H](CCCCNC(=N)N)NC(=O)[C@H](Cc2ccc(O)cc2)NC(=O)[C@@H]2CCN2C(=O)[C@H](Cc2ccccc2)NC(=O)[C@H](CO)NC1=O)C(=O)N[C@@H](C)CN[C@@H](Cc1cnc[nH]1)C(=O)N[C@@H](CCC(N)=O)C(=O)N[C@@H](CC(=O)O)C(=O)N[C@@H](CC(C)C)C(=O)N[C@H](C(=O)O)CSC3`, the Ki on Plasminogen is > 50 µM; in assay [1], 0.0027 µM; at Coagulation factor VII it was > 50 µM; in assay [2] it was > 50 µM; on Kallikrein-12, > 50 µM; in assay [3], 50 µM. For the same compound, the values for the Ki (in assay [4]; at Coagulation factor XII) were 0.08 µM and > 50 µM, respectively.

Turning to `CC[C@H](C)[C@@H]1NC(=O)[C@H](CC(=O)O)NC(=O)[C@@H]2CCCN2C(=O)[C@H](Cc2ccc(O)cc2)NC(=O)[C@H](Cc2ccc(O)cc2)NC(=O)[C@H](C(C)C)NC(=O)[C@@H]2CSCc3cc(cc(c3)CSC[C@@H](C(=O)N[C@@H](C)C(=O)N(C)CC(=O)N(C)CC(=O)N(C)CC(=O)N[C@H](CCCNC(=N)N)C(=O)N[C@H](CCCNC(=N)N)C(=O)O)NC1=O)CSC[C@H](NC(C)=O)C(=O)N[C@@H](CO)C(=O)N[C@@H](Cc1ccccc1)C(=O)N1CCC1C(=O)N[C@@H](Cc1ccc(O)cc1)C(=O)N[C@@H](CCCCNC(=N)N)C(=O)N2` (some centres undefined), the Ki at Plasminogen was > 50 µM; in assay [1] it was 0.00086 µM; at Coagulation factor VII it was > 50 µM; in assay [2] it was > 50 µM; at Kallikrein-12, > 50 µM; in assay [3], 15 µM. Besides, the Ki in assay [4] was 0.022 µM; at Coagulation factor XII, > 50 µM.
